Laboratory results taken from ChEMBL document CHEMBL4346747, “Alkynamide phthalazinones as a new class of TbrPDEB1 inhibitors” (Bioorg Med Chem, 2019).

How the values were obtained:
[1] = Cytotoxicity against human MRC5 SV2 cells assessed as reduction in cell viability measured after 72 hrs by resazurin dye based fluorimetric analysis
Trypanosoma brucei [2] = experiment: Antitrypanosomal activity against suramin sensitive Trypanosoma brucei Squib427 trypomastigotes assessed as reduction in parasitic cell viability measured after 72 hrs by resazurin dye based fluorimetric analysis; type: functional, organism-based; conditions: Squib427, 72 h
Summary of the method: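 Suramin-sensitive Squib-427 trypomastigotes cultured in HMI-9 with 10% heat-inactivated FCS at 37 °C, 5% CO2. About 1.5 × 10^4 parasites per well, five concentrations (64, 16, 4, 1, 0.25 μM), DMSO ≤0.5%, 72 h at 37 °C. Resazurin added, fluorescence read 24 h later (ex 550/em 590 nm) as % viability reduction vs control. Suramin reference; duplicate experiments, mean ± S.E.M.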

[3] = biological target: T1, Class 1 phosphodiesterase PDEB1 (Trypanosoma brucei, UniProt Q8WQX9); experiment: Inhibition of Trypanosoma brucei PDEB1 catalytic domain (565 to 918 residues) expressed in Escherichia coli BL21 incubated for 20 mins using cAMP as substrate by PDELight HTS cAMP phosphodiesterase Kit based luminometry
T1 sequence (Q8WQX9 whole entry): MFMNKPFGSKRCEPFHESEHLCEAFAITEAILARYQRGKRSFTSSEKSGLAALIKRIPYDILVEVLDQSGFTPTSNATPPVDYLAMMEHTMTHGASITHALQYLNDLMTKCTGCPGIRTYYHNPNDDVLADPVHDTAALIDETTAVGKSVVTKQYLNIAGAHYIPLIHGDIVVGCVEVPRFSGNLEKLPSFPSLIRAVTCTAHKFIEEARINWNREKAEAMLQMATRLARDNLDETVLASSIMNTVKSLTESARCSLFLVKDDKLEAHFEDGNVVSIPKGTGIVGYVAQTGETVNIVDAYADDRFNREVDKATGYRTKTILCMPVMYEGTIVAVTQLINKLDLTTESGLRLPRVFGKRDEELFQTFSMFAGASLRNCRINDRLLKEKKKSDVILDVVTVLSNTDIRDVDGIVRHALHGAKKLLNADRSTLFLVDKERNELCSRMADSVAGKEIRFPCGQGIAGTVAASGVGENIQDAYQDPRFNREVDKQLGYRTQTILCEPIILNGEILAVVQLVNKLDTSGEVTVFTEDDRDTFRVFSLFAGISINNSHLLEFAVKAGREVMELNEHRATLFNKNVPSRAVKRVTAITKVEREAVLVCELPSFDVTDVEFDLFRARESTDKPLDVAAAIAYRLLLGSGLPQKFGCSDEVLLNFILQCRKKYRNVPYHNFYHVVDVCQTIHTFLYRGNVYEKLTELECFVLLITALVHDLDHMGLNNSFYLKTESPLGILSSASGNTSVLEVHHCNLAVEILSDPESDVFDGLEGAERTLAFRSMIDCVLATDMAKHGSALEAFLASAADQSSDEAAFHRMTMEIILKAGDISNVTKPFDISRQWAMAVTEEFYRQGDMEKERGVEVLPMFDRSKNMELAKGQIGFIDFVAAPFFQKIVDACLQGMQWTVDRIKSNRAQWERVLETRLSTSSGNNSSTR

[4] = Cytotoxicity against human MRC5 SV2 cells assessed as reduction in cell viability at 64 uM measured after 72 hrs by resazurin dye based fluorimetric analysis
[5] = biological target: 3',5'-cyclic-AMP phosphodiesterase 4B (Homo sapiens, UniProt Q07343); experiment: Inhibition of human PDE4B catalytic domain incubated for 20 mins using cAMP as substrate by PDELight HTS cAMP phosphodiesterase Kit based luminometry
Sequence of 3',5'-cyclic-AMP phosphodiesterase 4B (Q07343 whole entry, the tested form may be a part): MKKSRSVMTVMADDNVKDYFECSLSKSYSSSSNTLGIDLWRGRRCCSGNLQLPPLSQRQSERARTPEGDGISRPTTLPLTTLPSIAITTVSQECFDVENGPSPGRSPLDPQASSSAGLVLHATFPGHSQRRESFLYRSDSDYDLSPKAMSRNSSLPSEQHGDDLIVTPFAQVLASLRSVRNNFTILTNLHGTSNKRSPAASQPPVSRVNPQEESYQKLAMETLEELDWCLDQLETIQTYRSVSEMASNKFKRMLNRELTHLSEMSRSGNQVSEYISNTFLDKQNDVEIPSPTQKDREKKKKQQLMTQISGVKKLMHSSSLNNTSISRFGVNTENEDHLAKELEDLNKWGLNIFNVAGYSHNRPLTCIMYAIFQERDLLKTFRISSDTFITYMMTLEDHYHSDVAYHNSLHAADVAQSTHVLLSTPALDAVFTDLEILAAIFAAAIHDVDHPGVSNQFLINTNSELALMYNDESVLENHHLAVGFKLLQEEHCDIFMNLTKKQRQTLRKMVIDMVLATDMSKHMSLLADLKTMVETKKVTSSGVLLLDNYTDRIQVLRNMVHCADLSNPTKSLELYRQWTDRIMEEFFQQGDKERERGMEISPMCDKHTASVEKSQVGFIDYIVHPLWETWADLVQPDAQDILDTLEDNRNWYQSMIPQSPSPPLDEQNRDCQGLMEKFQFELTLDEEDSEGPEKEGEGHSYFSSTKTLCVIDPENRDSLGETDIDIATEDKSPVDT

Trypanosoma brucei [6] = experiment: Antitrypanosomal activity against bloodstream of Trypanosoma brucei trypanosomes assessed as increase in intracellular cAMP level at 3.2 uM measured per 5x10^6 cells after 4 hrs by direct cAMP enzyme immunoassay kit based ELISA (reference value: 6.66 pmol); type: functional
Trypanosoma brucei [7] = experiment: Antitrypanosomal activity against bloodstream of Trypanosoma brucei trypanosomes assessed as increase in intracellular cAMP level at 8 uM measured per 5x10^6 cells after 4 hrs by direct cAMP enzyme immunoassay kit based ELISA (reference value: 6.66 pmol); type: functional

SMILES | Ki [3] [nM] | other results
COc1ccc(C2=NN(C(C)C)C(=O)[C@@H]3CC=CC[C@H]23)cc1-c1ccc(C(=O)NCC(N)=O)cc1 | – | CC50 at 72 h [1]: 31600 nM; IC50 (Trypanosoma brucei [2]; read-out: pIC50 (converted)): 6310 nM
COc1ccc(C2=NN(C3CCCCCC3)C(=O)[C@@H]3CC=CC[C@H]23)cc1-c1ccc(C(=O)NCC(N)=O)cc1 | – | CC50 at 72 h [1]: 39800 nM; IC50 (Trypanosoma brucei [2]; read-out: pIC50 (converted)): 5010 nM
COc1ccc(C2=NN(C3CCCCCC3)C(=O)[C@@H]3CC=CC[C@H]23)cc1-c1ccc2c(c1)CNC2=O | 1580 | –
COc1ccc(C2=NN(C(C)C)C(=O)[C@@H]3CC=CC[C@H]23)cc1N1CC(C(N)=O)C1 | > 10000 | –
COc1ccc(C2=NN(C3CCCCCC3)C(=O)[C@@H]3CC=CC[C@H]23)cc1-c1ccc(C(=O)NCC(N)=O)c(F)c1 | 794 | –
COCCN1Cc2cc(-c3cc(C4=NN(C5CCCCCC5)C(=O)[C@@H]5CC=CC[C@H]45)ccc3OC)ccc2C1=O (relative stereo) | 1260 | –
COc1ccc(C2=NN(C3CCCCCC3)C(=O)[C@@H]3CC=CC[C@H]23)cc1C#Cc1cnco1 (relative stereo) | > 10000 | –
C#Cc1cc(C2=NN(C3CCCCCC3)C(=O)[C@@H]3CC=CC[C@H]23)ccc1OC (relative stereo) | 3980 | –
CCCCNC(=O)c1ccc(-c2cc(C3=NN(C(C)C)C(=O)[C@@H]4CC=CC[C@H]34)ccc2OC)s1 (relative stereo) | > 10000 | –
COc1ccc(C2=NN(C(C)C)C(=O)[C@@H]3CC=CC[C@H]23)cc1-c1ccc(C(=O)NCc2ccco2)s1 (relative stereo) | > 10000 | –
COc1ccc(C2=NN(C3CCCCCC3)C(=O)[C@@H]3CC=CC[C@H]23)cc1C#CC(=O)NCc1ccco1 (relative stereo) | 501 | CC50 at 72 h [1]: 50100 nM; Activity [4]: Non-Toxic; IC50 (Trypanosoma brucei [2]; read-out: IC50): 600 nM; IC50 (Trypanosoma brucei [2]; read-out: pIC50 (converted)): 631 nM; Ki [5]: 398 nM
COc1ccc(C2=NN(C3CCCCCC3)C(=O)[C@@H]3CC=CC[C@H]23)cc1C#CC(N)=O (relative stereo) | – | Activity (Trypanosoma brucei [6]): 19.8 pmol; CC50 at 72 h [1]: 10000 nM; Activity (Trypanosoma brucei [7]): 311 pmol; IC50 (Trypanosoma brucei [2]; read-out: pIC50 (converted)): 1000 nM
COc1ccc(C2=NN(C3CCCCCC3)C(=O)[C@@H]3CC=CC[C@H]23)cc1C#CC(=O)N1CCOCC1 (relative stereo) | 1000 | –
COc1ccc(C2=NN(C3CCCCCC3)C(=O)[C@@H]3CC=CC[C@H]23)cc1-c1ccc(C(=O)NCC(N)=O)cc1C (relative stereo) | > 10000 | –
COc1ccc(C2=NN(C3CCCCCC3)C(=O)[C@@H]3CC=CC[C@H]23)cc1C#CC(=O)NCC(N)=O (relative stereo) | 631 | CC50 at 72 h [1]: 3980 nM; IC50 (Trypanosoma brucei [2]; read-out: pIC50 (converted)): 3980 nM
COc1ccc(C2=NN(C(C)C)C(=O)[C@@H]3CC=CC[C@H]23)cc1-c1ccc(C(N)=O)s1 (relative stereo) | 10000 | –
CCCCNC(=O)C#Cc1cc(C2=NN(C3CCCCCC3)C(=O)[C@@H]3CC=CC[C@H]23)ccc1OC (relative stereo) | 398 | CC50 at 72 h [1]: > 63100 nM; Activity [4]: Non-Toxic; IC50 (Trypanosoma brucei [2]; read-out: IC50): 600 nM; IC50 (Trypanosoma brucei [2]; read-out: pIC50 (converted)): 631 nM; Ki [5]: 631 nM
COCCNC(=O)C#Cc1cc(C2=NN(C3CCCCCC3)C(=O)[C@@H]3CC=CC[C@H]23)ccc1OC (relative stereo) | 794 | CC50 at 72 h [1]: > 63100 nM; IC50 (Trypanosoma brucei [2]; read-out: pIC50 (converted)): > 63100 nM; Ki [5]: 1580 nM
COCCNC(=O)c1ccc(-c2cc(C3=NN(C(C)C)C(=O)[C@@H]4CC=CC[C@H]34)ccc2OC)s1 (relative stereo) | > 10000 | –
CCCCNC(=O)C1CN(c2cc(C3=NN(C(C)C)C(=O)[C@@H]4CC=CC[C@H]34)ccc2OC)C1 (relative stereo) | > 10000 | –
COc1ccc(C2=NN(C(C)C)C(=O)[C@@H]3CC=CC[C@H]23)cc1-c1ccc(C(=O)NCC(N)=O)s1 (relative stereo) | > 10000 | –
COc1cc(-c2cc(C3=NN(C4CCCCCC4)C(=O)[C@@H]4CC=CC[C@H]34)ccc2OC)ccc1C(=O)NCC(N)=O (relative stereo) | 6310 | –
COc1ccc(C2=NN(C(C)C)C(=O)[C@@H]3CC=CC[C@H]23)cc1N1CC(C(=O)NCC(N)=O)C1 (relative stereo) | > 10000 | –
COc1ccc(C2=NN(C3CCCCCC3)C(=O)[C@@H]3CC=CC[C@H]23)cc1-c1ccc2c(c1)CN(CC(N)=O)C2=O (relative stereo) | 1260 | –
COc1ccc(C2=NN(C3CCCCCC3)C(=O)[C@@H]3CC=CC[C@H]23)cc1-c1ccc(C(=O)NCC(N)=O)cc1F (relative stereo) | 2000 | –
COc1cc(C(=O)NCC(N)=O)ccc1-c1cc(C2=NN(C3CCCCCC3)C(=O)[C@@H]3CC=CC[C@H]23)ccc1OC (relative stereo) | 7940 | –
COc1ccc(C2=NN(C(C)C)C(=O)[C@@H]3CC=CC[C@H]23)cc1N1CC(C(=O)NCc2ccco2)C1 (relative stereo) | > 10000 | –
COc1ccc(C2=NN(C3CCCCCC3)C(=O)[C@@H]3CC=CC[C@H]23)cc1-c1ccc(C(=O)NCC(N)=O)c(C)c1 (relative stereo) | 2000 | –
